Assay results: PMC4381552 (Cell reports, 2014)

Tests used:
[1] = ref Tijono et al., 2013; cited from earlier work
wild-type (WT) hSTING = wild-type (WT) hSTING (Homo sapiens, UniProt Q86WV6, H232R); test: ITC binding of DMXAA to STING CTD; conditions: 25°C
[2] = target: hSTING^group1 (aa 140-379) (Homo sapiens, UniProt Q86WV6, E174G/H185L/H232R/L189M/Q196R/R191S/T181M/V194G/Y182F/Y186H); test: ITC binding of DMXAA to STING CTD; conditions: 25°C
hSTING^group3 = hSTING^group3 (Homo sapiens, UniProt Q86WV6, A300E/A302V/D297E/H232R/Q276K/Q306R/S275A/Y274D); test: ITC binding of DMXAA to STING CTD; conditions: 25°C
hSTING^group4 = hSTING^group4 (Homo sapiens, UniProt Q86WV6, A350V/E362R/E369D/F378L/G344N/H232R/K347M/K370Q/L346P/M357L/S345A/S353P/S379I/T354P/T356V/V343M/V351A); test: ITC binding of DMXAA to STING CTD; conditions: 25°C
hSTING^group2 = hSTING^group2 (Homo sapiens, UniProt Q86WV6, D237N/G230I/H232R/I244V/K224M/L222R/T229N); test: IFN-β luciferase reporter assay in transfected 293T cells; assay type: cell-based; conditions: 0.18 mM DMXAA (50 μg/ml), 12 hr
hSTING^group134 = hSTING^group134 (Homo sapiens, UniProt Q86WV6, A300E/A302V/A350V/D297E/E174G/E362R/E369D/F378L/G344N/H185L/H232R/K347M/K370Q/L189M/L346P/M357L/Q196R/Q276K/Q306R/R191S/S275A/S345A/S353P/S379I/T181M/T354P/T356V/V194G/V343M/V351A/Y182F/Y186H/Y274D); test: IFN-β luciferase reporter assay in transfected 293T cells; assay type: cell-based; conditions: 0.18 mM DMXAA (50 μg/ml), 12 hr, versus hSTING^group1234
Outline: (§1)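 HEK293T cells were reverse-transfected with full-length STING plasmids, expressed at moderate levels, plus IFN-β reporter constructs. […] Luciferase was read 12 hr later. Gaussia luciferase was normalized to constitutive firefly luciferase. Values are means of triplicates + SEM, representative of three independent experiments.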

hSTING Q266I = hSTING Q266I (Homo sapiens, UniProt Q86WV6, H232R/Q266I); test: as above; assay type: cell-based; conditions: 0.18 mM DMXAA, 12 hr
Outline: as §1

hSTING Q266L = hSTING Q266L (Homo sapiens, UniProt Q86WV6, H232R/Q266L); test: as above; assay type: cell-based; conditions: 0.18 mM DMXAA, 12 hr
Outline: as §1

hSTING G166S = hSTING G166S (Homo sapiens, UniProt Q86WV6, G166S/H232R); test: as above; assay type: cell-based; conditions: 0.18 mM DMXAA, 12 hr
Outline: as §1

hSTING I235L = hSTING I235L (Homo sapiens, UniProt Q86WV6, H232R/I235L); test: as above; assay type: cell-based; conditions: 0.18 mM DMXAA, 12 hr
Outline: as §1

hSTING Q266V = hSTING Q266V (Homo sapiens, UniProt Q86WV6, H232R/Q266V); test: as above; assay type: cell-based; conditions: 0.18 mM DMXAA, 12 hr
Outline: as §1

WT hSTING = WT hSTING (Homo sapiens, UniProt Q86WV6, H232R); test: Cytokine/chemokine induction in STING^Gt/Gt BMDCs reconstituted with hSTING; assay type: cell-based; conditions: 50 µg/ml DMXAA, 3 hr, real-time PCR
Outline: (§2)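 STING-deficient BMDCs were derived from STINGGt/Gt mouse bone marrow cultured with GM-CSF for 10 days and plated at 1 × 10^6 cells/well. They were infected with retroviruses expressing hSTING variants, and hSTING levels were checked by western blot. […] IFNB1, CXCL10, CCL5 and IL-6 mRNA were measured by real-time PCR. Data are means ± SEM (n = 3) from one of two experiments.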

hSTING^G230I = hSTING^G230I (Homo sapiens, UniProt Q86WV6, G230I/H232R); test: as above; assay type: cell-based; conditions: 50 µg/ml DMXAA, 3 hr, real-time PCR
Outline: as §2

hSTING^S162A/Q266I = hSTING^S162A/Q266I (Homo sapiens, UniProt Q86WV6, H232R/Q266I/S162A); test: as above; assay type: cell-based; conditions: 50 µg/ml DMXAA, 3 hr, real-time PCR
Outline: as §2

hSTING^S162A/G230I/Q266I = hSTING^S162A/G230I/Q266I (Homo sapiens, UniProt Q86WV6, G230I/H232R/Q266I/S162A); test: as above; assay type: cell-based; conditions: 50 µg/ml DMXAA
Outline: as §2

hSTING^S162A = hSTING^S162A (Homo sapiens, UniProt Q86WV6, H232R/S162A); test: as above; assay type: cell-based; conditions: 50 µg/ml DMXAA, 3 hr, real-time PCR
Outline: as §2

[3] = test system: all hSTING alleles with S162A/Q266I double substitution; test: IFN-β luciferase reporter assay in transfected 293T cells; assay type: cell-based, human; conditions: 0.18 mM DMXAA, alleles R232, HAQ, H232, AQ, Q293
Outline: as §1

[4] = test system: non-small-cell lung cancer; conditions: in combination with paclitaxel and carboplatin; ref Lara et al., 2011; cited from earlier work

hSTING^S162A/G230I/Q266I, sequence (Q86WV6 whole entry S162A/G230I/H232R/Q266I): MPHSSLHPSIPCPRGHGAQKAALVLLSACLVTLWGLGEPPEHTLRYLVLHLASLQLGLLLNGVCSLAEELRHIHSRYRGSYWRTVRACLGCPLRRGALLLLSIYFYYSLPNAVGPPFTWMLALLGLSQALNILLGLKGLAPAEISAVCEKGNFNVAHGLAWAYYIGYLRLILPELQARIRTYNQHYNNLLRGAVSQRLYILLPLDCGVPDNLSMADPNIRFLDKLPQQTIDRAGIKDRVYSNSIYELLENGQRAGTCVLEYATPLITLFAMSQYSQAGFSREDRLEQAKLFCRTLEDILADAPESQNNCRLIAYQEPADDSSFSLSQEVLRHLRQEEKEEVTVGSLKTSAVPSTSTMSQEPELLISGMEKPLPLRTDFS
hSTING^G230I, sequence (Q86WV6 whole entry G230I/H232R): as the sequence (Q86WV6 whole entry S162A/G230I/H232R/Q266I) above, with A162S, I266Q counted along it
wild-type (WT) hSTING, sequence (Q86WV6 140-379 H232R): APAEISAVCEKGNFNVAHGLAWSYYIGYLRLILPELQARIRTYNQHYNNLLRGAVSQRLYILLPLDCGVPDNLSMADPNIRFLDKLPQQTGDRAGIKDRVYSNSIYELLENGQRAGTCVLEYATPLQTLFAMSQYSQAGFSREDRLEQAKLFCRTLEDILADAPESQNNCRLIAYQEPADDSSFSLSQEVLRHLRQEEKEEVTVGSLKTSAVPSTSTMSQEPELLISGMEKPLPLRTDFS
hSTING Q266V, sequence (Q86WV6 whole entry H232R/Q266V): as the sequence (Q86WV6 whole entry S162A/G230I/H232R/Q266I) above, with A162S, I230G, I266V counted along it
hSTING^group134, sequence (Q86WV6 1-379 with the stated changes): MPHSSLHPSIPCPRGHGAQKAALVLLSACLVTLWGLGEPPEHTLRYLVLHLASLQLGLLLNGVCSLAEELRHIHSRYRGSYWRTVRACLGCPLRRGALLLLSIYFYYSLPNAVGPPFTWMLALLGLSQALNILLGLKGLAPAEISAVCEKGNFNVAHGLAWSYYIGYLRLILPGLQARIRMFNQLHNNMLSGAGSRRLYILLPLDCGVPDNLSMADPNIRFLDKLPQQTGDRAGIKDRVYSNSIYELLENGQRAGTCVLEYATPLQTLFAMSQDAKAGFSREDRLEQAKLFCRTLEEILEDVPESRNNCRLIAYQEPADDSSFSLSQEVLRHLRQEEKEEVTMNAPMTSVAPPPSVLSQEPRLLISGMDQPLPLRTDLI
hSTING Q266L, sequence (Q86WV6 whole entry H232R/Q266L): as the sequence (Q86WV6 whole entry S162A/G230I/H232R/Q266I) above, with A162S, I230G, I266L counted along it
hSTING^group4, sequence (Q86WV6 140-379 with the stated changes): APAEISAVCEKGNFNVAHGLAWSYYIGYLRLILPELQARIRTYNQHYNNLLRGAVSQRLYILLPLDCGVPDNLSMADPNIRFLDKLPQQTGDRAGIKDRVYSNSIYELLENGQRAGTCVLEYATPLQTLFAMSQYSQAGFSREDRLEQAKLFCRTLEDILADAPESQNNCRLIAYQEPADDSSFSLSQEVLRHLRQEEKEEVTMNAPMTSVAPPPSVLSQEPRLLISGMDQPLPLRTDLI
hSTING I235L, sequence (Q86WV6 whole entry H232R/I235L): as the sequence (Q86WV6 whole entry S162A/G230I/H232R/Q266I) above, with A162S, I230G, I235L, I266Q counted along it
hSTING G166S, sequence (Q86WV6 whole entry G166S/H232R): as the sequence (Q86WV6 whole entry S162A/G230I/H232R/Q266I) above, with A162S, G166S, I230G, I266Q counted along it
hSTING^group2, sequence (Q86WV6 whole entry L222R/K224M/T229N/G230I/H232R/D237N/I244V): as the sequence (Q86WV6 whole entry S162A/G230I/H232R/Q266I) above, with A162S, L222R, K224M, T229N, D237N, I244V, I266Q counted along it
hSTING Q266I, sequence (Q86WV6 whole entry H232R/Q266I): as the sequence (Q86WV6 whole entry S162A/G230I/H232R/Q266I) above, with A162S, I230G counted along it
WT hSTING, sequence (Q86WV6 whole entry H232R): as the sequence (Q86WV6 whole entry S162A/G230I/H232R/Q266I) above, with A162S, I230G, I266Q counted along it
hSTING^group3, sequence (Q86WV6 140-379 H232R/Y274D/S275A/Q276K/D297E/A300E/A302V/Q306R): as the sequence (Q86WV6 140-379 H232R) above, with Y135D, S136A, Q137K, D158E, A161E, A163V, Q167R counted along it
hSTING^group1 (aa 140-379), sequence (Q86WV6 140-379 E174G/T181M/Y182F/H185L/Y186H/L189M/R191S/V194G/Q196R/H232R): as the sequence (Q86WV6 140-379 H232R) above, with E35G, T42M, Y43F, H46L, Y47H, L50M, R52S, V55G, Q57R counted along it
hSTING^S162A/Q266I, sequence (Q86WV6 whole entry S162A/H232R/Q266I): as the sequence (Q86WV6 whole entry S162A/G230I/H232R/Q266I) above, with I230G counted along it
hSTING^S162A, sequence (Q86WV6 whole entry S162A/H232R): as the sequence (Q86WV6 whole entry S162A/G230I/H232R/Q266I) above, with I230G, I266Q counted along it

## Cc1ccc2oc3c(CC(=O)O)cccc3c(=O)c2c1 [7-methyl-XAA]
[1]
  activity in human: weak yet human-active

## Cc1cccc2oc3c(CC(=O)O)cccc3c(=O)c12 [8-methyl-XAA]
[1]
  activity in human: weak yet human-active

## Cc1ccc2c(=O)c3cccc(CC(=O)O)c3oc2c1C [DMXAA, 5,6-dimethylxanthenone-4-acetic acid]
wild-type (WT) hSTING
  binding to DMXAA: no detectable binding
[2]
  binding to DMXAA: no detectable binding
hSTING^group3
  binding to DMXAA: no detectable binding
hSTING^group4
  binding to DMXAA: no detectable binding
hSTING^group2
  IFN-β reporter response: showed responsiveness to DMXAA
hSTING^group134
  IFN-β reporter response: strongly diminished DMXAA activation
hSTING Q266I
  IFN-β induction: conferred DMXAA sensitivity
hSTING Q266L
  IFN-β induction: less pronounced gain
hSTING G166S
  IFN-β induction: showed no effects
hSTING I235L
  IFN-β induction: showed no effects
hSTING Q266V
  IFN-β induction: showed no effects
WT hSTING
  IFN-β mRNA upregulation: did not induce the upregulation
hSTING^G230I
  increase in IFN-β mRNA levels: 2.6 fold
hSTING^S162A/Q266I
  increase in IFN-β mRNA levels: 3.1 fold
hSTING^S162A/G230I/Q266I; 3 hr, real-time PCR
  increase in IFN-β mRNA levels: 4.2 fold
  upregulation of CXCL10, CCL5, and IL-6 mRNAs: strongest induction among the four mutants
hSTING^S162A/G230I/Q266I; 18 hr
  CXCL10 production (supernatant, ELISA): highest level of CXCL10 production
hSTING^S162A
  increase in IFN-β mRNA levels: 2.2 fold
[3]
  DMXAA responsiveness (IFN-β reporter): able to induce DMXAA responsiveness
[4]
  outcome of human phase III trials: failed
